Assay results published in ChEMBL document CHEMBL4020727, “Synthesis and biological evaluation of largazole zinc-binding group analogs” (Bioorg Med Chem, 2017).

How the values were obtained:
Homo sapiens [1] = organism: Homo sapiens; assay: Inhibition of class 1 HDAC in human MDA-MB-231 cells assessed as hyperacetylation of histone H3 (Lys9/14) measured at 8 hrs post treatment by immunoblot analysis; type: cell-based
In short: (§1)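 Cells in DMEM/10% FBS; 4 × 10^5 cells seeded in 60-mm dishes overnight, then treated for 8 h with 0–10 μM (final) compound or vehicle (1% EtOH). Whole-cell lysates loaded at equal protein (BCA), run on SDS-PAGE, blotted to PVDF and probed with anti-acetyl histone H3 (Lys9/14); β-actin also probed. Chemiluminescent detection.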

Histone deacetylase 1 = Histone deacetylase 1 (Homo sapiens, UniProt Q13547); assay: Inhibition of recombinant full length C-terminal His/FLAG-tagged human HDAC1 expressed in baculovirus infected Sf9 insect cells using BPS HDAC substrate 3 after 30 mins by fluorescence assay
Chain of Histone deacetylase 1 (Q13547 whole entry): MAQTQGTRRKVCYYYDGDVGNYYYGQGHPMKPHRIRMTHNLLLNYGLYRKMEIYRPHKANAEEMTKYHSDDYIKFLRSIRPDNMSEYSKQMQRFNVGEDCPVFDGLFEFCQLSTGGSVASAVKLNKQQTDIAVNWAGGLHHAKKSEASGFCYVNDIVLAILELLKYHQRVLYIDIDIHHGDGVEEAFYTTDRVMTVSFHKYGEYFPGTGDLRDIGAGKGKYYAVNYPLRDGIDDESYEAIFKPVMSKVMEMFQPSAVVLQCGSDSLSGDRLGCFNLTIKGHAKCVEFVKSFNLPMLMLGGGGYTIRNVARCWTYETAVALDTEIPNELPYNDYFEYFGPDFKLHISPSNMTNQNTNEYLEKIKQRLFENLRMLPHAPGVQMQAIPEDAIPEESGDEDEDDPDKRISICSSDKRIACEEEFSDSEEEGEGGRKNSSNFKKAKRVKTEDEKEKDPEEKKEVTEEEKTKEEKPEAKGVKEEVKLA
In short: (§2)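 Run by a contract lab. Compound incubated with HDAC enzyme, HDAC substrate, BSA and HDAC buffer, in duplicate, at 37 °C for 30 min. Quenched with HDAC developer, then 15 min at room temperature. Percent activity = (F−Fb)/(Ft−Fb), using blank and solvent-control wells. IC50 from curve fitting.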

[2] = biological target: Histone deacetylase 5 (Homo sapiens) (UniProt Q9UQL6); assay: Inhibition of full length N-terminal GST-tagged human HDAC5 expressed in baculovirus infected Sf9 insect cells using BPS HDAC class 2a substrate at 10 uM after 30 mins by fluorescence assay relative to control
Chain of Histone deacetylase 5 (Homo sapiens) (Q9UQL6 whole entry): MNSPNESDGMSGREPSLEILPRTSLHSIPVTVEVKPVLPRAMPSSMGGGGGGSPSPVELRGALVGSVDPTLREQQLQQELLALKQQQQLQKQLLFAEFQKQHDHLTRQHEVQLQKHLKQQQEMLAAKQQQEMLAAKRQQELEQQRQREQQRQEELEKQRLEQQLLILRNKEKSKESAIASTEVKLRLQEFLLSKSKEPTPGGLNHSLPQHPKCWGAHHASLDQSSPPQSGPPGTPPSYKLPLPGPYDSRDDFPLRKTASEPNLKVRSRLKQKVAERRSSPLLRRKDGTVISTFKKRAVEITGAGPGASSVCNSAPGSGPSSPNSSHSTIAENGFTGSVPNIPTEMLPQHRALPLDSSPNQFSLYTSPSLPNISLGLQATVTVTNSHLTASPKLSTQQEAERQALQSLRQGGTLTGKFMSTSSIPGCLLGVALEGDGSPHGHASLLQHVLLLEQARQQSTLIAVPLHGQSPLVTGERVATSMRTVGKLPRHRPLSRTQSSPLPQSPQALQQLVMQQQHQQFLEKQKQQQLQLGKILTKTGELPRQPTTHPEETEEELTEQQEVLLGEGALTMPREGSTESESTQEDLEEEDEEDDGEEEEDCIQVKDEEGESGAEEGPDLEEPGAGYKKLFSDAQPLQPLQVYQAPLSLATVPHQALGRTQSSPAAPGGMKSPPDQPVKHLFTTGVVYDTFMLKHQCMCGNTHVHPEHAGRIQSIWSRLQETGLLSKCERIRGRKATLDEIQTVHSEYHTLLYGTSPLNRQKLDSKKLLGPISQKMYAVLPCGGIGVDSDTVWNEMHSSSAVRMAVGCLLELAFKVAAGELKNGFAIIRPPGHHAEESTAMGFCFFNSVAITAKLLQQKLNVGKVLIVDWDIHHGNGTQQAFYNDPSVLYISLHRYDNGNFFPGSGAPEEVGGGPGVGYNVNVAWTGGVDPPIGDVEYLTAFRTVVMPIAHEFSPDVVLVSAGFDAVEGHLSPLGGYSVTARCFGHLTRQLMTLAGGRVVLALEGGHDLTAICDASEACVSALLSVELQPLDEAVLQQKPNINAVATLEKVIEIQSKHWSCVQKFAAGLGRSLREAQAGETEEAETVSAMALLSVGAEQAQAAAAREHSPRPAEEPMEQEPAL
In short: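 Run by a contract lab. Compound incubated with HDAC enzyme, substrate, bovine serum albumin and HDAC buffer in duplicate for 30 min at 37 °C. Quenched with HDAC developer, 15 min at room temperature, fluorescence read at ex 360/em 460 nm. Activity taken as (F−Fb)/(Ft−Fb) against blank and solvent control wells; IC50 from curve fitting.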

[3] = biological target: T1, Protein deacetylase HDAC6 (Homo sapiens, UniProt Q9UBN7); assay: Inhibition of full length N-terminal GST-tagged human HDAC6 expressed in baculovirus infected Sf9 insect cells using HDAC substrate 3 after 30 mins by fluorescence assay; in short: as §2
T1 sequence (Q9UBN7 whole entry): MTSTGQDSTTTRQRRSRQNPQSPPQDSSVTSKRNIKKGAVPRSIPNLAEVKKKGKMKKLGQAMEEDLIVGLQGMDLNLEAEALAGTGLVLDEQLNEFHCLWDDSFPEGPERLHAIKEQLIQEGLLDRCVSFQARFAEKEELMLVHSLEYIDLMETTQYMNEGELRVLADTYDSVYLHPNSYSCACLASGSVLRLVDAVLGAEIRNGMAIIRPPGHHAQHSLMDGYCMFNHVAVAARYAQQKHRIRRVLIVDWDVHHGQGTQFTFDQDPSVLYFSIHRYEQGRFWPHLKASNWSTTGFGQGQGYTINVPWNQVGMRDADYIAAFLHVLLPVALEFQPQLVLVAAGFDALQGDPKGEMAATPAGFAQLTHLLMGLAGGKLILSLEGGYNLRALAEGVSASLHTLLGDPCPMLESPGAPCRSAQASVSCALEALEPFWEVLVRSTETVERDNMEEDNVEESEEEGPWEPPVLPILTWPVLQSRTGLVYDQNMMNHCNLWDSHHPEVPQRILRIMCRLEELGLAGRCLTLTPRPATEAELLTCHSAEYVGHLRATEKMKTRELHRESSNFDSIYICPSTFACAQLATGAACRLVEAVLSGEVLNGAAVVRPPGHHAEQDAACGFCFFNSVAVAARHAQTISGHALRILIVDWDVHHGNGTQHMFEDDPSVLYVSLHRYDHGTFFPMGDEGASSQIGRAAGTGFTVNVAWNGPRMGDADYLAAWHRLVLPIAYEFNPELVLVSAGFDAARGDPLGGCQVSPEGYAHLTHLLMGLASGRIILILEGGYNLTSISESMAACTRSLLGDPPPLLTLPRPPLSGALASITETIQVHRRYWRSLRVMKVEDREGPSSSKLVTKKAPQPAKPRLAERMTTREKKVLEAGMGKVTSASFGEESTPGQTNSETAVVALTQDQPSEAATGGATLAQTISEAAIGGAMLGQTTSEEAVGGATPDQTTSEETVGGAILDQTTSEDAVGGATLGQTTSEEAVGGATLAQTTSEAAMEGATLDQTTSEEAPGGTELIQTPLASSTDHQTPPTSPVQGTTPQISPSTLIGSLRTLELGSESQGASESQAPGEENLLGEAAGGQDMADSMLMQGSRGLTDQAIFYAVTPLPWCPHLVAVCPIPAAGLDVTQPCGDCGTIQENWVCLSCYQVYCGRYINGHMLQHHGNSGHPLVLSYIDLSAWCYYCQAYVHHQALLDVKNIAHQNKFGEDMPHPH

Homo sapiens [4] = organism: Homo sapiens; assay: Inhibition of class 1 HDAC in human HCT116 cells assessed as hyperacetylation of histone H3 (Lys9/14) measured at 8 hrs post treatment by immunoblot analysis; type: cell-based; in short: as §1
Histone deacetylase 2 = Histone deacetylase 2 (Homo sapiens, UniProt Q92769); assay: Inhibition of full length C-terminal FLAG-tagged human HDAC2 expressed in baculovirus infected Sf9 insect cells using BPS HDAC substrate 3 after 30 mins by fluorescence assay; in short: as §2
Chain of Histone deacetylase 2 (Q92769 whole entry): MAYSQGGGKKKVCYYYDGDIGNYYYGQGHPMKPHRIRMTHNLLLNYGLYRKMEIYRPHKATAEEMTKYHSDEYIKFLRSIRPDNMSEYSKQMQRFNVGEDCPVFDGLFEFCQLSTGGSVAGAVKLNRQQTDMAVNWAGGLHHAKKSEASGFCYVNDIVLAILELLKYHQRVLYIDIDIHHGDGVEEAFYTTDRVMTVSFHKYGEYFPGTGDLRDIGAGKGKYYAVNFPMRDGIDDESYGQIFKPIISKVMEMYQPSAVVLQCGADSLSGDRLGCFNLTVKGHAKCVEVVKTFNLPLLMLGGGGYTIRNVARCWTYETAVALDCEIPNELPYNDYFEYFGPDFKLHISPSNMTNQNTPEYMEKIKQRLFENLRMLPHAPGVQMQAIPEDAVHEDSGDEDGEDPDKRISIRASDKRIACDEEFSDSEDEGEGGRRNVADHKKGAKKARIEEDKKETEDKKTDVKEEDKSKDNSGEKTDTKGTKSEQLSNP

MDA-MB-231 = assay: Cytotoxicity against human MDA-MB-231 cells assessed as reduction in cell viability after 48 hrs by MTT assay; type: functional, cell-based; settings: MDA-MB-231, 48 h
In short: (§3)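 Cells grown in DMEM with 10% FBS, 37 °C, 5% CO2; 1 × 10^4 cells per well plated and left 24 h, then exposed to a range of compound concentrations or vehicle (1% EtOH) for 48 h. Viability read by MTT.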

Histone deacetylase 8 = biological target: T2, Histone deacetylase 8 (Homo sapiens, UniProt Q9BY41); assay: Inhibition of full length C-terminal His-tagged human HDAC8 expressed in baculovirus infected Sf9 insect cells using BPS HDAC class 2a substrate after 30 mins by fluorescence assay; in short: as §2
T2 sequence (Q9BY41 whole entry): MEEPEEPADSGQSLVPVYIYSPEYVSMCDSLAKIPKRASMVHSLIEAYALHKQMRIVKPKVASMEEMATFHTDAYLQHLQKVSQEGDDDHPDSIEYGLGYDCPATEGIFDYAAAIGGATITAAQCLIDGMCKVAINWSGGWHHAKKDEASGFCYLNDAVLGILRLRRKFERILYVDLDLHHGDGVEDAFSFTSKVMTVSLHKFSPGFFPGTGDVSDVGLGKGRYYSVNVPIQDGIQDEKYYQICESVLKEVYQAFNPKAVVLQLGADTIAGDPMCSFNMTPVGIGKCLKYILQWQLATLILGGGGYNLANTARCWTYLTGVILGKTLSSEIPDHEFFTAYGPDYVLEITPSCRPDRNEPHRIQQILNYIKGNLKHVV

HCT-116 = assay: Cytotoxicity against human HCT116 cells assessed as reduction in cell viability after 48 hrs by MTT assay; type: functional, cell-based; settings: HCT-116, 48 h; in short: as §3

Structure (SMILES): CC(C)[C@@H]1NC(=O)[C@]2(C)CSC(=N2)c2csc(n2)CNC(=O)C[C@@H](/C=C/CCC(=O)NO)OC1=O
- inhibition (Homo sapiens [1]): Dose-dependent effect
- IC50 (Histone deacetylase 1): 0.026 µM
- inhibition [2]: 21%
- IC50 [3]: 0.6 µM
- inhibition (Homo sapiens [4]): Dose-dependent effect
- IC50 (Histone deacetylase 2): 0.069 µM
- IC50 (MDA-MB-231): 0.497 µM
- IC50 (Histone deacetylase 8): 3.5 µM
- IC50 (HCT-116): 3.3 µM

Structure (SMILES): CC(C)[C@@H]1NC(=O)[C@]2(C)CSC(=N2)c2csc(n2)CNC(=O)C[C@@H](/C=C/CCSCCS)OC1=O
- inhibition (Homo sapiens [1]): Dose-dependent effect
- IC50 (Histone deacetylase 1): 0.04 µM
- inhibition [2]: 22%
- IC50 [3]: 2.8 µM
- inhibition (Homo sapiens [4]): Dose-dependent effect
- IC50 (Histone deacetylase 2): 0.09 µM
- IC50 (MDA-MB-231): 0.48 µM
- IC50 (Histone deacetylase 8): 9.6 µM
- IC50 (HCT-116): 1.5 µM
